Measurements: ChEMBL document CHEMBL1152989, “Results of a double-blind, randomized trial of ceftobiprole treatment of complicated skin and skin structure infections caused by gram-positive bacteria” (Antimicrob Agents Chemother, 2008)
Converted amounts (≈) assume the structure as drawn.

How the values were obtained:
Staphylococcus aureus [1] = assay: Antibacterial activity against methicillin-resistant Staphylococcus aureus infected in human with infections extending to fascia or muscle assessed as cure rate at test-of-cure visit; type: functional, Muscle tissue
Homo sapiens [2] = organism: Homo sapiens; assay: Toxicity in methicillin-resistant Staphylococcus aureus-infected human with complicated skin and skin structure infection assessed as nausea; type: organism-based; conditions: in vivo
Summary of the method: (§1)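 Safety population: randomized patients given at least one dose of IV study drug (500 mg every 12 h, 1-h infusion, 7–14 days) or vancomycin 1 g every 12 h, double-blind. Adverse events, including deaths, were recorded during treatment and follow-up. Laboratory values were compared between baseline and end of therapy.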

Homo sapiens [3] = organism: Homo sapiens; assay: Toxicity in methicillin-resistant Staphylococcus aureus-infected human with complicated skin and skin structure infection assessed as vomiting; type: organism-based; conditions: in vivo; summary of the method: as §1
Homo sapiens [4] = organism: Homo sapiens; assay: Toxicity in methicillin-resistant Staphylococcus aureus-infected human with complicated skin and skin structure infection assessed as dysgeusia; type: organism-based; conditions: in vivo; summary of the method: as §1
Homo sapiens [5] = organism: Homo sapiens; assay: Toxicity in methicillin-resistant Staphylococcus aureus-infected human with complicated skin and skin structure infection assessed as diarrhea; type: organism-based; conditions: in vivo; summary of the method: as §1
Homo sapiens [6] = organism: Homo sapiens; assay: Toxicity in methicillin-resistant Staphylococcus aureus-infected human with complicated skin and skin structure infection assessed as constipation; type: organism-based; conditions: in vivo; summary of the method: as §1
Homo sapiens [7] = organism: Homo sapiens; assay: Toxicity in methicillin-resistant Staphylococcus aureus-infected human with complicated skin and skin structure infection assessed as headache; type: organism-based; conditions: in vivo; summary of the method: as §1
Homo sapiens [8] = organism: Homo sapiens; assay: Toxicity in methicillin-resistant Staphylococcus aureus-infected human with complicated skin and skin structure infection assessed as dizziness; type: organism-based; conditions: in vivo; summary of the method: as §1
Homo sapiens [9] = organism: Homo sapiens; assay: Toxicity in methicillin-resistant Staphylococcus aureus-infected human with complicated skin and skin structure infection assessed as rash; type: organism-based; conditions: in vivo; summary of the method: as §1
Homo sapiens [10] = organism: Homo sapiens; assay: Toxicity in methicillin-resistant Staphylococcus aureus-infected human with complicated skin and skin structure infection assessed as pruritus; type: organism-based; conditions: in vivo; summary of the method: as §1
Homo sapiens [11] = organism: Homo sapiens; assay: Toxicity in methicillin-resistant Staphylococcus aureus-infected human assessed as death; type: organism-based; conditions: in vivo; summary of the method: as §1
Staphylococcus aureus [12] = assay: Antibacterial activity against methicillin-resistant Staphylococcus aureus infected in human with complicated skin and skin structure infection assessed as cure rate at test-of-cure visit; type: functional
Staphylococcus aureus [13] = assay: Antibacterial activity against methicillin-susceptible Staphylococcus aureus; type: functional
Summary of the method: (§2)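 Duplicate baseline isolates from the infection site were tested centrally for susceptibility on customized TREK broth panels by CLSI methods. Identification was by coagulase and API testing. Staphylococci were typed for mecA and PVL genes by multiplex analysis.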

Staphylococcus aureus [14] = assay: Antibacterial activity against methicillin-susceptible Staphylococcus aureus infected in human with complicated skin and skin structure infection assessed as cure rate at test-of-cure visit; type: functional
Staphylococcus aureus [15] = assay: Antibacterial activity against methicillin-resistant Staphylococcus aureus; type: functional; summary of the method: as §2
Staphylococcus aureus [16] = assay: Antibacterial activity against methicillin-resistant Staphylococcus aureus clinical isolate; type: functional; summary of the method: as §2
Staphylococcus aureus [17] = assay: Antibacterial activity against methicillin-resistant Staphylococcus aureus infected in human with complicated skin and skin structure infection assessed as cure rate at test-of-cure visit in presence of C-reactive protein; type: functional
Staphylococcus aureus [18] = assay: Antibacterial activity against methicillin-resistant Staphylococcus aureus PVL positive isolate infected in human with complicated skin and skin structure infection assessed as cure rate at test-of-cure visit; type: functional

Row | SMILES | Activity (Staphylococcus aureus [1]) [%] | Activity (Homo sapiens [2]) [%] | Activity (Homo sapiens [3]) [%] | Activity (Homo sapiens [4]) [%] | Activity (Homo sapiens [5]) [%] | Activity (Homo sapiens [6]) [%] | Activity (Homo sapiens [7]) [%] | Activity (Homo sapiens [8]) [%] | Activity (Homo sapiens [9]) [%] | Activity (Homo sapiens [10]) [%] | Activity (Homo sapiens [11]) | Activity (Staphylococcus aureus [12]) [%] | MIC50 (Staphylococcus aureus [13]) [µg/mL] | MIC90 (Staphylococcus aureus [13]) [µg/mL] | Activity (Staphylococcus aureus [14]) [%] | MIC90 (Staphylococcus aureus [15]) [µg/mL] | MIC50 (Staphylococcus aureus [16]) [µg/mL] | MIC90 (Staphylococcus aureus [16]) [µg/mL] | Activity (Staphylococcus aureus [17]) [%] | Activity (Staphylococcus aureus [18]) [%]
1 | Nc1nc(/C(=N/O)C(=O)N[C@@H]2C(=O)N3C(C(=O)O)=C(/C=C4\CCN([C@@H]5CCNC5)C4=O)CS[C@H]23)ns1 [CEFTOBIPROLE] | 90.5 | 14 | 7 | 8 | 5 | 4 | 7 | 4 | 2 | 3 | Non-toxic | 91.8 | 0.25 (≈ 0.468 µM) | 0.5 (≈ 0.935 µM) | 96 | ≤ 2 | 0.5 (≈ 0.935 µM) | 2 (≈ 3.74 µM) | 86.9 | 93.1
2 | CN[C@H](CC(C)C)C(=O)N[C@H]1C(=O)N[C@@H](CC(N)=O)C(=O)N[C@H]2C(=O)N[C@H]3C(=O)N[C@H](C(=O)N[C@H](C(=O)O)c4cc(O)cc(O)c4-c4cc3ccc4O)[C@H](O)c3ccc(c(Cl)c3)Oc3cc2cc(c3O[C@@H]2O[C@H](CO)[C@@H](O)[C@H](O)[C@H]2O[C@H]2C[C@](C)(N)[C@H](O)[C@H](C)O2)Oc2ccc(cc2Cl)[C@H]1O [VANCOMYCIN] | 85.7 | 8 | 4 | 1 | 4 | 3 | 6 | 2 | 3 | 6 |  | 90 | 0.5 (≈ 0.345 µM) | 1 (≈ 0.69 µM) | 96.4 |  | 0.5 (≈ 0.345 µM) | 1 (≈ 0.69 µM) | 87.5 | 84.6
